Our source for the Ki values is ChEMBL document CHEMBL1147780, “Peptide inhibitors of Dengue virus NS3 protease. Part 1: Warhead” (Bioorg Med Chem Lett, 2006).

Where a SMILES comes first, the peptide text is derived from it. [ ]: non-standard residue; d: D form. The star is where a group is joined. Nle = CCCC[C@H](N)C(=O)O; Bz = O=C(c1ccccc1)*; CF3 = FC(F)(F)*

The assay has as its target Genome polyprotein (dengue virus type 2, UniProt P29990). The assay is described as follows: Inhibitory activity against CF40.NS3pro from Dengue virus type 2. In a few lines:
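Enzyme: truncated dengue 2 NS3 protease fused through a flexible linker to a […] NS2B region. Inhibitors tested in 96-well format in 50 mM Tris, pH 8.5, with 1 mM CHAPS. Values reported as Ki.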

Chain of Genome polyprotein (P29990 1346-1475 limits assumed): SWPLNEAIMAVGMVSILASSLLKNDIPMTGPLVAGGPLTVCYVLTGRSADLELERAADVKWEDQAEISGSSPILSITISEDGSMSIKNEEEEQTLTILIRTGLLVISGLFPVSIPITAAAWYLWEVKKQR
Chain of Genome polyprotein (P29990 1476-2093 limits assumed): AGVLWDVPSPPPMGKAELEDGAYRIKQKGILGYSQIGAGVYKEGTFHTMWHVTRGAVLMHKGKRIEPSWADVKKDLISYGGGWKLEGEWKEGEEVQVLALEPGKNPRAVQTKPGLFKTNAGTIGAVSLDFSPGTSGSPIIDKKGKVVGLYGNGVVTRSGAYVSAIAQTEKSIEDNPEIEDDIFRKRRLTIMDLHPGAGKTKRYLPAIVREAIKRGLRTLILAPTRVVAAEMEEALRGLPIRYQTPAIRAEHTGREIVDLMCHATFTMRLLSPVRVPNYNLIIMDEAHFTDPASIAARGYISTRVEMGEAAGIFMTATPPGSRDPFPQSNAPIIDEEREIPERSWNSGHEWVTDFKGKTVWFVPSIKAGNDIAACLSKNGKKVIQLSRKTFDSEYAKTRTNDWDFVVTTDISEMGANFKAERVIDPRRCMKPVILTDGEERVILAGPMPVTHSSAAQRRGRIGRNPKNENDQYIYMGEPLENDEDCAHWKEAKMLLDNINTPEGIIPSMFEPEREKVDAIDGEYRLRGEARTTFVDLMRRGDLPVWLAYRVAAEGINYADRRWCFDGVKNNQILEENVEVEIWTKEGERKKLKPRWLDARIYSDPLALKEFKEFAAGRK

Take `CCCC[C@H](NC(=O)c1ccccc1)C(=O)N[C@@H](CCCCN)C(=O)N[C@@H](CCCN=C(N)N)C(=O)N[C@@H](CCCN=C(N)N)B(O)O`: the Ki (usually the equilibrium dissociation constant of an inhibitor or competing ligand from its target) is 0.043 µM.
To `CCCC[C@H](NC(=O)c1ccccc1)C(=O)N[C@@H](CCCCN)C(=O)N[C@H](C(=O)N[C@H](C=O)CCCN=C(N)N)[C@@H](C)O` (Bz-[Nle]KTR-aldehyde) belongs above 500 µM; to `CCCC[C@H](NC(=O)c1ccccc1)C(=O)N[C@@H](CCCCN)C(=O)N[C@@H](CCCNC(=N)N)C(=O)N[C@@H](CCCNC(=N)N)C(=O)c1nccs1`, 42.8 µM.
The molecule `CCCC[C@H](NC(=O)c1ccccc1)C(=O)N[C@@H](CCCCN)C(=O)N[C@H](C(=O)N[C@@H](CCCN=C(N)N)C(N)=O)[C@@H](C)O` (Bz-[Nle]KTR-NH2) gave a Ki above 500 µM.
The molecule `CCCC[C@H](NC(=O)c1ccccc1)C(=O)N[C@@H](CCCCN)C(=O)N[C@@H](CCCN=C(N)N)C(=O)N[C@@H](CCCN=C(N)N)C(=O)NS(=O)(=O)C(F)(F)F` returned an inhibition constant Ki above 500 µM.
The value for `CCCC[C@H](NC(=O)c1ccccc1)C(=O)N[C@@H](CCCCN)C(=O)N[C@@H](CCCN=C(N)N)C(=O)N[C@@H](CCCN=C(N)N)C(O)C(=O)NCc1ccccc1` (stereo partly specified) was 178 µM.
The value for `CCCC[C@H](NC(=O)c1ccccc1)C(=O)N[C@@H](CCCCN)C(=O)N[C@@H](CCCNC(=N)N)C(=O)N[C@@H](CCCNC(=N)N)C(=O)c1nc2ccccc2o1` was 82.9 µM; that for `CCCC[C@H](NC(=O)c1ccccc1)C(=O)N[C@@H](CCCCN)C(=O)N[C@@H](CCCN=C(N)N)C(=O)N[C@@H](CCCN=C(N)N)C(N)=O` (Bz-[Nle]KRR-NH2) was 128 µM.
`CCCC[C@H](NC(=O)c1ccccc1)C(=O)N[C@@H](CCCCN)C(=O)N[C@@H](CCCN=C(N)N)C(=O)N[C@@H](CCCN=C(N)N)C(=O)C(F)(F)F` (Bz-[Nle]KRR-CF3) gave a Ki of 0.85 µM.
Regarding `CCCC[C@H](NC(=O)c1ccccc1)C(=O)N[C@@H](CCCCN)C(=O)N[C@H](C(=O)N[C@@H](CCCN=C(N)N)C(=O)O)[C@@H](C)O` (Bz-[Nle]KTR-OH), the Ki was above 500 µM.
To `CCCC[C@H](NC(=O)c1ccccc1)C(=O)N[C@@H](CCCCN)C(=O)N[C@@H](CCCN=C(N)N)C(=O)N[C@@H](CCCN=C(N)N)C(=O)O` (Bz-[Nle]KRR-OH) belongs above 500 µM.
